{"source": "paper PMC4371781", "about": "(Biochemistry, 2015)", "molecules": {"B1": {"name": "RbAB (pocket domain of the retinoblastoma protein, cyclin boxes A and B joined by a two-residue linker) (domain or fragment, human)", "chain": "GSHTPVRTVMNTIQQLMMILNSASDQPSENLISYFNNCTVNPKESILKRVKDIGYIFKEKFAKAVGQGCVEIGSQRYKLGVRLYYRVMESMLKSEEERLSIQNFSKLLNDNIFHMSLLACALEVVMATYSRSTSQNLDSGTDLSFPWILNVLNLKAFDFYKVIESFIKAEGNLTREMIKHLERCEHRIMESLAWLSDSPLFDLIKQSKDREGEFFQTQKPLKSTSLSLFYKKVYRLAYLRLNTLCERLLSEHPELEHIIWTLFQHTLQNEYELMRDRHLDQIMMCSMYGICKVKNIDLKFKIIVTAYKDLPHAVQETFKRVLIKEEEYDSIIVFYNSVFMQRLKTNILQYASTRPPTLSPIPHIPR"}, "B2": {"name": "AR-N: recombinant protein, residues 197–269 (FTSA⋯LGEE) of RIZ preceded by three extraneous amino acids (GSG) (protein)", "chain": "GSGFTSANMRDSAEGPKEDEEKPSASALEQPATLQEVASQEVPPELATPAPAWEPQPEPDERLEAAACEVNDLGEE", "modifications": "left off: GST, N-terminal, cleaved"}, "B3": {"name": "AR: recombinant AR protein, residues 197–341 of human RIZ (FTSA⋯TPAM) preceded by four extraneous amino acids (GSPE) (protein)", "chain": "GSPEFTSANMRDSAEGPKEDEEKPSASALEQPATLQEVASQEVPPELATPAPAWEPQPEPDERLEAAACEVNDLGEEEEEEEEEDEEEEEDDDDDELEDEGEEEASMPNENSVKEPEIRCDEKPEDLLEEPKTTSEETLEDCSEVTPAM", "modifications": "left off: GST, end not stated, cleaved"}}, "key": {"[1]": {"target": "T1, RbAB (pocket domain of Rb) (Homo sapiens, UniProt P06400, A635F/DEL582-633/S634E)", "T1 sequence (P06400 with tags, fused parts or gaps DEL582-633/S634E/A635F limits assumed)": "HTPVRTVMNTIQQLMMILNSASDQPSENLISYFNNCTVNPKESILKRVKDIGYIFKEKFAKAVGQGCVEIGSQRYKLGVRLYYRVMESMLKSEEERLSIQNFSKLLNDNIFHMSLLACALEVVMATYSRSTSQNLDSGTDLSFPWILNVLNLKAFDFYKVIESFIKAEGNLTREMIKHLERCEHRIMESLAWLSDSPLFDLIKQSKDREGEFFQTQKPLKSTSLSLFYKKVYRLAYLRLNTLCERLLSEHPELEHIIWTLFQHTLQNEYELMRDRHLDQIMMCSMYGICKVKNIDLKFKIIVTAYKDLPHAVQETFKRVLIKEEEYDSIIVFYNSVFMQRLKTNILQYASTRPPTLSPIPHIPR", "assay": "Competition-based ITC", "assay_type": "binding", "procedure,_shortened": "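RbAB (Rb residues 372–581 and 636–787 joined by an EF linker, GS N-terminus) was expressed as a GST fusion in E. coli and thrombin-cleaved. At 25 °C in 20 mM Tris pH 7.5, 140 mM NaCl and 2 mM β-mercaptoethanol, the RIZ 297–341 fragment (1154 or 984 μM) was titrated into RbAB (20 or 9 μM). RbAB was pre-mixed with excess competitor: 650 μM FITC-RIZ(254–267) or 459 μM RIZ 197–269 fragment. Kd was derived from the apparent association constant with a competition equation.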"}, "[2]": {"target": "T1, RbAB (pocket domain of Rb)", "assay": "Fluorescence anisotropy, direct binding assay", "procedure,_shortened": "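Assays ran in PBS pH 7.5 with 2.5 mM DTT. Labelled peptide was held constant while RbAB was varied: 0.33 μM FITC-RIZ(254–267) at 25 °C, or 0.40 μM FITC-RIZ(309–319) at 20 °C. FITC was attached at the N-terminus via an aminohexanoyl spacer, with amidated C-termini. TCSPC steady-state anisotropy was corrected with a bound/free quantum-yield ratio (0.65 μM peptide ± 32.5 μM RbAB). Kd was fitted by nonlinear least squares with 95% confidence intervals.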"}, "[3]": {"target": "HDAC1 LXCXE-like sequence LXCXE-like sequence (Homo sapiens) (UniProt Q13547)", "conditions": "cited from earlier work"}, "[4]": {"target": "T1, RbAB (pocket domain of Rb)", "assay": "NMR-monitored titration, 1H–15N HSQC of 15N-labeled RIZ constructs with RbAB", "assay_type": "binding", "conditions": "for residues most affected by RbAB binding (loss of HSQC peak volume): 1H–15N HSQC, PBS pH 7.5, 2.5 mM DTT, 25 °C"}, "[5]": {"target": "T2, FITC-RIZ(254-267) (human)", "T2 peptide": "{FITC′-Ahx}-ERLEAAACEVNDLG-NH2", "assay": "fluorescence polarisation"}, "[6]": {"target": "T3, FITC-RIZ(309-319) (human, SMILES …)", "T3 peptide": "{FITC-Ahx}-EIRCDEKPEDL-NH2", "assay": "fluorescence polarisation"}, "[7]": {"target": "T4, AR-N (N-terminal part of the acidic region of RIZ, residues 197-269) (human, UniProt Q13029 197-269)", "T4 sequence": "B2 chain", "assay": "fluorescence polarisation"}, "[8]": {"target": "T4, AR-N (N-terminal part of the acidic …)", "assay": "ITC"}, "[9]": {"target": "T1, RbAB (pocket domain of Rb)", "assay": "Isothermal titration calorimetry, direct binding of RbAB", "procedure,_shortened": "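RbAB (GST-fusion from E. coli, thrombin-cleaved) was injected stepwise into the cell at 25 °C in 20 mM Tris pH 7.5, 140 mM NaCl and 2 mM β-mercaptoethanol. Titrations were 486 μM RbAB into 28 μM full acidic region (AR), and 524 μM RbAB into 39 μM RIZ 197–269 or 48 μM RIZ 297–341 fragment. Heats of binding were recorded and fitted to a single-binding-site model.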"}, "[10]": {"assay": "NMR structural characterization of AR", "assay_type": "physicochemical"}, "[11]": {"conditions": "from 13Cα, 13Cβ, 1Hα chemical shifts, PBS pH 7.5, 25 °C"}}, "note": "Where a SMILES comes first, the peptide text is derived from it. Primed or numbered codes have the meaning given here. The star is where a group is joined. FITC = O=C1OC2(c3ccc(O)cc3Oc3cc(O)ccc32)c2ccc(NC(=S)*)cc21; FITC′ = fluorescein; Ahx = NCCCCCC(=O)O"}
{"molecule": "CC(C)C[C@H](NC(=O)[C@H](CC(=O)O)NC(=O)[C@H](CC(N)=O)NC(=O)[C@@H](NC(=O)[C@H](CCC(=O)O)NC(=O)[C@H](CS)NC(=O)[C@H](C)NC(=O)[C@H](C)NC(=O)[C@H](C)NC(=O)[C@H](CCC(=O)O)NC(=O)[C@H](CC(C)C)NC(=O)[C@H](CCCNC(=N)N)NC(=O)[C@H](CCC(=O)O)NC(=O)CCCCCNC(=S)Nc1ccc2c(c1)C(=O)OC21c2ccc(O)cc2Oc2cc(O)ccc21)C(C)C)C(=O)NCC(N)=O", "note": "[FITC-RIZ(254–267)] ({FITC-Ahx}-ERLEAAACEVNDLG-NH2)", "values": [{"measurement": "Kd", "setting": "[1]", "value": "70 ± 10", "unit": "µM"}, {"measurement": "Kd", "setting": "[2]", "value": "~170", "unit": "µM"}]}
{"molecule": "Rb pocket domain pocket domain (from UniProt P06400)", "values": [{"measurement": "Kd", "setting": "[3]", "value": 10, "unit": "µM"}]}
{"molecule": "CC[C@H](C)[C@H](NC(=O)[C@H](CCC(=O)O)NC(=O)CCCCCNC(=S)Nc1ccc2c(c1)C(=O)OC21c2ccc(O)cc2Oc2cc(O)ccc21)C(=O)N[C@@H](CCCNC(=N)N)C(=O)N[C@@H](CS)C(=O)N[C@@H](CC(=O)O)C(=O)N[C@@H](CCC(=O)O)C(=O)N[C@@H](CCCCN)C(=O)N1CCC[C@H]1C(=O)N[C@@H](CCC(=O)O)C(=O)N[C@@H](CC(=O)O)C(=O)N[C@@H](CC(C)C)C(N)=O", "note": "[FITC-RIZ(309–319)] ({FITC-Ahx}-EIRCDEKPEDL-NH2)", "values": [{"measurement": "Kd", "setting": "[2]", "value": "~0.36", "unit": "µM"}]}
{"molecule": "EIRCDEKPEDL [peptide containing the IRCDE motif]", "values": [{"measurement": "effect of competitor peptide on AR signals in presence of RbAB", "setting": "[4]; 86 μM 15N-labeled AR, ~2-fold molar excess RbAB, 34-fold molar excess of RIZ(309–319) peptide, PBS pH 7.5, 25 °C", "value": "the intensity of all AR signals was restored"}]}
{"molecule": "B1", "values": [{"measurement": "Kd", "setting": "[5]", "value": 170, "unit": "µM"}, {"measurement": "Kd", "setting": "[6]", "value": 0.36, "unit": "µM"}, {"measurement": "Kd", "setting": "[7]", "value": 90, "unit": "µM"}, {"measurement": "Kd", "setting": "[8]", "value": "45 ± 20", "unit": "µM"}]}
{"molecule": "B2", "values": [{"measurement": "heat/enthalpy of binding to RbAB (in words)", "setting": "[9]; ITC, 25 °C, Tris pH 7.5", "value": "little or no heat is released"}, {"measurement": "residues most affected by RbAB binding (loss of HSQC peak volume)", "setting": "[4]", "value": "Residues 255–267 in AR-N"}]}
{"molecule": "B3", "values": [{"measurement": "affinity for pocket domain of Rb (in words)", "setting": "[9]; purified components, ITC and fluorescence anisotropy", "value": "submicromolar affinity"}, {"measurement": "residues most affected by RbAB binding (loss of HSQC peak volume)", "setting": "[4]", "value": "Residues 306–322 ([…]) were the most affected by RbAB binding"}, {"measurement": "exchange between free and bound forms with RbAB", "setting": "[4]; 15N-labeled AR, increasing RbAB, PBS pH 7.5, 25 °C", "value": "consistent with exchange between the free and bound forms on an intermediate time scale"}, {"measurement": "specificity of binding to RbAB", "setting": "[4]; displacement by large excess of peptide containing IRCDE motif", "value": "AR binding to RbAB is specific"}, {"measurement": "structural state in solution", "setting": "[10]; NMR, PBS pH 7.5, 2.5 mM DTT, 25 °C", "value": "consistent with AR being intrinsically disordered"}, {"measurement": "SSP scores: virtually no residues higher than", "setting": "[10]; [11]", "value": "≤ 0.2"}, {"measurement": "SSP scores: virtually no residues lower than", "setting": "[10]; [11]", "value": "≥ −0.2"}]}
